Test results from the EternaBench riboswitch data.

Test system: MS2 coat protein
Assay: apparent Kd, MS2 coat protein; higher = weaker binding; RNA-MaP array; FMN 200 µM where present
How it was run: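 Two titrations, one without ligand and one with constant ligand, were run with SNAP-549-labelled MS2 coat protein from 0.7 or 1.5 nM, doubling to 3 µM. The targets were designs transcribed by stalled E. coli RNA polymerase on Illumina sequencing-chip clusters, in 100 mM Tris-HCl pH 7.5, 80 mM KCl, 4 mM MgCl2, BSA, DTT, yeast tRNA and Tween-20. The apparent Kd is the median of filtered per-cluster binding-curve fits, with green signal normalised to red-channel RNA signal and control-cluster median Fmax.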

[1] = designed as: OFF switch for flavin mononucleotide, no ligand
[2] = ligand present: flavin mononucleotide, designed as: OFF switch for flavin mononucleotide
[3] = designed as: ON switch for flavin mononucleotide, no ligand
[4] = ligand present: flavin mononucleotide, designed as: ON switch for flavin mononucleotide

| Sequence | apparent Kd [1] [nM] | apparent Kd [2] [nM] | apparent Kd [3] [nM] | apparent Kd [4] [nM] |
| --- | --- | --- | --- | --- |
| CUUUAGUCAGGAUAUACAUGAGGAUCACCCAUGUAAAAUUUUAAUUUAAUUUUAAGGUGUAGAAGGGACCACCC | 33.4 | 29.3 | – | – |
| AGCAAGUUUACAUGAGGAUCACCCAUGUUUUUUAGGGUUAUCAGAAGGUACAUUUUGAGAUAGAGUAAGGAUAUGAUAUAUGCG | – | – | 169 | 55 |
| AGAAAGGCAGGAUAUACAUGAGGAUCACCCAUGUUAAGAAAGUGCGAAAGCACAAGAAGUAGAAGGGCCAAGAA | 23 | 21.6 | – | – |
| CUAUCGUUGCAGAAGGUUAAAUAAUUUCUCAUCAUGUUUACAUGAGGAUCACCCAUGUAUUUGUUGAAGGAUAUGCAAGUGUUG | 8.67 | 7.92 | – | – |
| ACCAGUGCAUGAGGAUAUCACAUCGGUAUCCUCCAGUGCGGCGUUCGACAUGAGGAUCACCCAUGUGAGAAGGCAUGAACUCGG | 15.6 | 18.6 | – | – |
| GGUCCAUCAUGAGGAUAUGGCACCUUAUUGGUGCCAGAAGGCAUGUGUAUACACAUGAGGAUCACCCAUGUAAUAAAUUGGACC | – | – | 144 | 22.2 |
| UUAUCUCAUGAGAAGGACAUGAGGAUCACCCAUGUAGGAUAUCAUGGGUCAGAGGAAUUGAAUCUUCGGAUUCAAUUACUCUUC | – | – | 72 | 12.2 |
| UGGGAACGAGGAUAUCGAUGGUGGAACAUGAGGAUCACCCAUGUAUGAGAUAGUGUAGUUCGAGAAGGCGUUAAGU | 68.6 | 33.8 | – | – |
| UAAGUAAGUGCAGGAUAUUUAAGAAGAACAUGAGGAUCACCCAUGUGAGGAUCACCCAUGUAAAAGGAGAAGGGCAGAGUAUGA | 960 | 1220 | – | – |
| CGGUAUAUGAAGGGCGAAAGCCCACAUGAGGAUCACCCAUGUAGAAGGCGGGCCGCAACGCGGCCCGAGGAUAUACAAUAUACA | 6.5 | 12.4 | – | – |
| GAGUAGUUGAAAGGAUAUUGAUUAUUGUAGGAUCAAGAAGGUUCUAACAUGAGGAUCACCCAUGUAGGACUAUUCCUGUGUAUC | – | – | 13 | 10.8 |
| GCGACGAAAGUCGAACGAUGUAGCAGAAGGACAUGAGGAUCACCCAUGUCAGCUGUAACAGCCAUGUAGGAUAUGCUACAUCGG | 4.09 | 5.27 | – | – |
| AAAAAACAUGAGGAUCACCCAUGUCCUCGGACAUGAGGAUAUGUACAGACUUCGGUCUGUACAGAAGGCAUGUCAA | – | – | 658 | 585 |
| GGACGAAGUGUGAGGAUAUGCUGGUCCUUGGAUCAGCAGAAGGCACAUGAGGAUCACCCAUGUGGUAAACGUCC | 114 | 746 | – | – |
| CCGCAAAUGCAGGAUAUCGUAUCGGAUACGAUACGAGAAGGGCGUACAUGAGGAUCACCCAUGUGUCCUAGCGG | 16.4 | 23.3 | – | – |
| UCGAUGCUAGGAUAUACGUAUACCUCCACCGUUGAUUCCUAACAUGAGGAUCACCCAUGUAGAAGGAGCAUCUA | 23.8 | 23.6 | – | – |
| ACUACUUAGUGAGGAUAUACAUAAUUUAUAACUGUAGAAGGCACAAACCUCAAUACAUGAGGAUCACCCAUGUUAUAUAUCUAA | 62.6 | 64.3 | – | – |
| CGUUCACAUGAGGAUCACCCAUGUCAGAUUUGGUCAGGAUAUGGUCGGCAUCCGCUAUUGCCAGAAGGGACUGUUG | – | – | 55.3 | 36.3 |
| GUCGUGUGAGGAUAUGAUUAAUAGACGGGAUUGCGACUGCAUCAGAAGGCACAUGAGGAUCACCCAUGUAUGAA | 19.4 | 63.5 | – | – |

| Sequence | apparent Kd [1] [nM] | apparent Kd [2] [nM] | apparent Kd [3] [nM] | apparent Kd [4] [nM] |
| --- | --- | --- | --- | --- |
| GGCAAGUCAGGAUAUGCGAAGUCAGGACACACACUGACGAAGCAGAAGGGACAUGAGGAUCACCCAUGUAAGCC | 31.9 | 19.9 | – | – |
| GUGUACCGAGGAUAUGCUGGAAUCUAGCGAAGCUAGGUUCCACAUGAGGAUCACCCAUGUAGAAGGUGGUACAC | 79.9 | 25.7 | – | – |
| CUUUUGUGAGGAUAUCAGUAGUAAAAAAAUAAUAUUACUACUGAGAAGGCACAUGAGGAUCACCCAUGUUCCUC | 36 | 276 | – | – |
| UCCACUGCUGAGAAGGGAUACGUCUGGUUCGCAUCAGGAUAUCGAUACAGUGCAGCAUGAGGACAUGAGGAUCACCCAUGUGUG | – | – | 103 | 53.6 |
| CUUAUGUGAGGAUAUCAGUAGUAAAAAAAUAAAAUUACUACUGAGAAGGCACAUGAGGAUCACCCAUGUGUCUC | 20.4 | 22.2 | – | – |
| UCCUGGCGAGGAUAUACAAUGUUUUUCGCGUGUUGUUGCGAACAUGAGGAUCACCCAUGUAGAAGGUGCUACUG | 278 | 225 | – | – |
| GGGUGAGCUCAAGGAUAUCCAAAAUGGUUACAUGAGGAUCACCCAUGUCCAGGCGAAUAAAGGCCGGAGAAGGUGAGGGCCCUC | – | – | 60.2 | 156 |
| UUAAAUCGAAACAUGAGGAUCACCCAUGUGUUGUGAUUAAUAUAGGAUAUGUGUAUACUUUUAUGACAGAAGGAUGAUAAUACU | – | – | 12.3 | 10.7 |
| CUCAAACAUGAGGAUCACCCAUGUGUUGUCAUGGGAGGAUAUCUAAGUUCGUUGUAGUCGGGAGAAGGCCUAUGUC | – | – | 134 | 47.2 |
| GUAAGCAUGUCAGGAUAUCGCAAUAUCAAACCGUGAGAAGGGACAUGAGGAUCACCCAUGUAUUGUUCGGGAGGACCCAGCUGA | 67.3 | 358 | – | – |
| GUCCUACAUGAGGAUCACCCAUGUAAGGAUAUGCUAGCGGUCGGAUGACUGACUGCUAGCAGAAGGUACAUGAU | 15.2 | 24.9 | – | – |
| ACUAUACGAGGAUAUACUGACGGGCCUCAGGCAUACAUCAAACAUGAGGAUCACCCAUGUAGAAGGCGUAUACU | 79.4 | 29.2 | – | – |
| UUAUGUCGCGUAGGAUAUCACUAGUGUUGUAAUUUAAUUGUAAUUACGAUGUGAGAAGGACGUACACAUGAGGAUCACCCAUGU | 20.3 | 16.2 | – | – |
| GUGUAGAUAGGAUAUGCUGGAAUCUAGCGAAGCUAGGUUCCACAUGAGGAUCACCCAUGUAGAAGGGUCUACAC | 200 | 54 | – | – |
| UCUUAUUGCAAGGAUAUGCUUUUUAUUUCUUUUGCAGAAGGUGCAACAUGAGGAUCACCCAUGUUUCCGGGCAU | 16 | 28 | – | – |
| CGUACUCAAGUGAGGAUAUUGUCUCGGAUACGAAACAAGAAGGCACAUGAGGAUCACCCAUGUAGAGAGUACGA | 16.2 | 14.3 | – | – |
| AUGAGUAAAGCAGGAUAUCUAUUGUCUCUGAAACAUGAGGAUCACCCAUGUAGAGAAGGGCUAAGUCUUACUCUUCGGAGUUGA | 9.98 | 10.3 | – | – |
| CCCGGACAUGAGGAUCACCCAUGUUAGGAUAUCUAGAGGAUCUAAACCGAAUAGAUCCAGAGAAGGGAUGUGGG | – | 46.5 | – | – |
| UUUGUCUGUGUGAGGAUAUACUUUUUUUGGUUUUUGUAGAAGGCACAUGAGGAUCACCCAUGUAUUUUGUUGUG | 37.7 | 50.2 | – | – |

| Sequence | apparent Kd [1] [nM] | apparent Kd [2] [nM] | apparent Kd [3] [nM] | apparent Kd [4] [nM] |
| --- | --- | --- | --- | --- |
| CUUCGACAUGAGGAUCACCCAUGUCAGGAUAUUGUGUAUCGGGUUUUUUACGGAUAGGCAAGAAGGGAUGUGUG | 35.6 | 34.2 | – | – |
| UCAUACGGUGAGGAUAUCUCCGCUAAAGUGUGUAGAGAAGGCGCUACAUGAGGAUCACCCAUGUUUAUGGGCAG | 403 | 228 | – | – |
| GCAGACUUGCUGAAGGUGUUCCACAUGAGGAUCACCCAUGUCAAGGAUAUAACGCGUCCGGCCCGUUAGAAGGUGACAGUUUGC | 368 | 229 | – | – |
| GUUUACGUAGAAGGAUAUACAUUUGACAUCCUGAUGCACGCAAUACUCACAUGAGGAUCACCCAUGUAGAAGGUCUGCGAAAGA | 15.5 | 24.8 | – | – |
| AUACUAAAUGAAGGAUAUCUAAGCAUAAACCUGAGAGAAGGUCAUUUUUACAUGAGGAUCACCCAUGUUGUGAUUAAUGGGUUA | 71.8 | 144 | – | – |
| GGAGCGGAAGGAUAUGCUGCGGGAUUGAAUGGAAAGAAAAUACAUGAGGAUCACCCAUGUAGAAGGUCCGUGAA | 18.2 | 54.2 | – | – |
| UGAAAGUGAGGAUAUGGUGAGUAGUGCCUGAGCGCUGCUCACCAGAAGGCACAUGAGGAUCACCCAUGUAAAUG | 53.4 | 170 | – | – |
| UGUAAGAUGCAGAAGGUGUUAGCUAGAGCUACGACAUGAGGAUCACCCAUGUACUAGAAACAGUACAAGGAUAUGCAUCUUACU | – | – | 18 | 6.53 |
| AGAUGGUAUAUAGGAUAUCAUGUGCAAACAUGAGGAUCACCCAUGUAGGAACGUCAGUUCAAUAAUGAGAAGGAUAUACCAUCU | – | – | 33.4 | 11.9 |
| CCGGGACAUGAGGAUCACCCAUGUUUCGUUUGUAGUAAAGCACAGGAUAUGAUGAAACAGGUUUCUCAGAAGGGUGUUCCGAAA | – | – | 91 | 75.4 |
| UGUCGGAGCAGAGGAUAUUACAUGAGGAUCACCCAUGUAUGAACCAAUAGCUGGAAACAGCGAUGUAAGAAGGCUGCUCCGACA | 10.2 | 124 | – | – |
| GCUCGAUGAGCUGUCUACAUGAGGAUCACCCAUGUAGAUGGGCAGGAUAUUUACGUGCUUUAUGUAGAGAAGGGCCCAUCGAGC | – | – | – | 28.8 |
| AGAGCCUCGUGAGGAUAUACAUGAGGAUCACCCAUGUAAAUGGAAGAACGGAGGAAACUCCGAAUGUAGAAGGCACGAGGCUCA | 149 | 1240 | – | – |
| GCCUUAUCGGUCAGGAUAUACACCCGUCAGUUGUUGUAGAAGGGACAUGAGGAUCACCCAUGUACAUUACAUUG | 21.8 | 45.5 | – | – |
| AUAUAUAUAAAGAAGGUGCCAGCGAGAGCUGCACAUGAGGAUCACCCAUGUUGUCGGUGACGACGCAAGGAUAUUUAUAUAUAU | – | – | 31.6 | 7.28 |
| ACAUGAGGAUCACCCAUGUGAACAUAGGAUAUUGGUGAUCAGGCAUGUUAUACAGGAUAUGUCUGCGAGAAGGAUGCACGUUGC | – | – | 567 | 341 |
| CAGUACUGAGGAUAUACAUGAGGAUCACCCAUGUGUUCCAGCUAGGAAACUAGCAAAAGUAGAAGGUAGUACUG | 13.7 | 56.5 | – | – |
| AAUCCACAUGAGGAUCACCCAUGUGAGGAUAUGUCCAUAUUCGGCAAAUCGGAUAUGGACAGAAGGCACAUAAA | 32.9 | 87.1 | – | – |
